pKi: −log10 of the molar value. Some results are limits rather than exact numbers.

A word on the pKi: it is −log10 of the Ki, conventionally taken in molar units.

Assay [1] addresses T1, 5-hydroxytryptamine receptor 6 (Homo sapiens, UniProt P50406). In words: Inhibition of [3H]LSD binding to human 5-hydroxytryptamine 6 receptor expressed in HEK293 cells. It is filed as cell-based. In outline: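 Bound ligand collected on polyethylenimine-pretreated glass fiber filters, washed with 50 mM Tris Cl pH 7.4, counted by liquid scintillation. Nonspecific binding defined with 100 µM serotonin. Competition data fitted by LIGAND; triplicate determinations per point.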

Assay [2] has as its target T1, 5-hydroxytryptamine receptor 6. In words: Antagonist activity against cAMP accumulation in C6 cells expressing 5-hydroxytryptamine 6 receptor. In kind it is functional, cell-based. To be noted: Rattus norvegicus, filed as antagonist. In a few lines:
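C6 cells detached with trypsin 2 h before assay, seeded ~50 000 cells/well. Compounds added with or without forskolin for 30 min. Data are means of at least three separate experiments.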

Assay [3] shares this target. In words: Binding affinity for human 5-hydroxytryptamine 6 receptor.
Assay [4] has the same target. In words: Partial agonist activity against cAMP accumulation in C6 cells expressing 5-hydroxytryptamine 6 receptor. To be noted: Rattus norvegicus, filed as partial agonist. It is filed as functional, cell-based.
For assay [5] the target is unchanged. In words: Agonist activity against cAMP accumulation in C6 cells expressing 5-hydroxytryptamine 6 receptor. It is filed as functional, cell-based. To be noted: Rattus norvegicus, filed as agonist. On the technique in general: cAMP levels reflect the balance of adenylyl cyclase and phosphodiesterase activity.

T1 sequence (P50406 whole entry): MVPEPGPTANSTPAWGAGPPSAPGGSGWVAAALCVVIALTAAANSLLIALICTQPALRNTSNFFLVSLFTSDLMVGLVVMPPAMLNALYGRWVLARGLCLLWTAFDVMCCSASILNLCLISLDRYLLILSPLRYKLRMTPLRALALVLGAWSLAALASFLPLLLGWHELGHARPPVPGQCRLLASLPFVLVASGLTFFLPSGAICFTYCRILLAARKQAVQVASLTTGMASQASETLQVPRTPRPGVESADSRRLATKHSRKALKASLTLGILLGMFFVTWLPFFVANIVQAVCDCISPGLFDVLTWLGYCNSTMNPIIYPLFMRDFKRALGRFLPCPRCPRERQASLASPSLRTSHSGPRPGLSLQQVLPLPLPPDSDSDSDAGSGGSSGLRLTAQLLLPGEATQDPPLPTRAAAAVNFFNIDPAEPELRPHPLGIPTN

As for `Cc1c(S(=O)(=O)Nc2ccc3cc(C)n(CCN(C)C)c3c2)sc2ccc(Cl)cc12`, the pKi in assay [1] is under 6.00. Molecule `Cc1cc2cc(NS(=O)(=O)c3c(Cl)nc4sccn34)ccc2n1CCN(C)C` showed a pKi in assay [1] of 7.13. In addition, in assay [2], the Activity entry is “Antagonist”. In the case of `CCN(CC)C(=O)C(=O)c1c[nH]c2ccc(NS(=O)(=O)c3cccc4cccnc34)cc12`, the pKi in assay [1] was under 6.00. For the molecule `CN1CC=C(c2cn(S(=O)(=O)c3cccc4ccccc34)c3ccc(F)cc23)CC1`, the pKi in assay [3] was over 7.30. In the case of `CN1CCC(c2c[nH]c3ccc(NS(=O)(=O)c4cccc5c(Cl)cccc45)cc23)CC1`, the pKi in assay [1] was 8.02. Also, in assay [2], the Activity result was “Antagonist”. As for `Cc1c(S(=O)(=O)Nc2ccc3[nH]cc(C(=O)C(=O)N(C)C)c3c2)sc2ccc(Cl)cc12`, the pKi in assay [1] was under 6.00. `O=C1OCc2ccccc2N1C1CCN(S(=O)(=O)c2csc3ccccc23)CC1` gave a pKi in assay [1] of 6.90. Further, the Activity result in assay [2] was “Antagonist”. In assay [3], `CN1CCN(C2Cc3ccccc3Sc3ccc(Cl)cc32)CC1` (stereo not given) [CLOROTEPINE] gave a pKi of over 7.30. `O=S(=O)(Nc1ccc2[nH]cc(CCN3CCOCC3)c2c1)c1ccc2ccccc2c1` had a pKi in assay [1] of 6.88. Besides, the Activity entry in assay [2] was “Antagonist”. Consider `O=S(=O)(Nc1ccc2[nH]cc(CCN3CCCC3)c2c1)c1ccc2ccccc2c1`, for which the Activity entry in assay [4] was “Partial agonist”. This molecule also had a pKi in assay [1] of 8.37. The like results for `Cc1c(S(=O)(=O)Nc2ccc3[nH]cc(CCN4CCCC4)c3c2)sc2ccc(Cl)cc12` were, in that order, “Partial agonist” and 8.40. In turn, `Cc1cc2cc(NS(=O)(=O)c3cccc4ccccc34)ccc2n1CCN(C)C` showed a pKi in assay [1] of 6.91. In addition, the Activity entry in assay [2] is “Antagonist”. Take `CN(C)CCc1c[nH]c2ccc(NS(=O)(=O)c3ccc(-c4ccccc4)cc3)cc12`: in assay [5], the Activity entry is “Agonist”. In assay [1], this molecule had a negative-log Ki (pKi) of 9.40. As for `O=C1OCc2ccccc2N1C1CCN(S(=O)(=O)c2cccc3cccnc23)CC1`, the Activity result in assay [2] was “Antagonist”. Take `Cc1cc2cc(NS(=O)(=O)c3ccc4ccccc4c3)ccc2n1CCN(C)C`: in assay [1], the pKi is 7.07. Besides, in assay [2], the Activity result was “Antagonist”. The molecule `O=S(=O)(Nc1ccc2ccn(CCN3CCCC3)c2c1)c1c(Cl)nc2sccn12` had a pKi in assay [1] of 7.28. The Activity entry in assay [2] was “Antagonist”. For `CNc1cc(NS(=O)(=O)c2ccc(N)cc2)cc(NC)n1`, the pKi in assay [1] is 7.83. As for `O=S(=O)(Nc1ccc2ccn(CCN3CCCC3)c2c1)c1cccc2ccccc12`, the pKi in assay [1] is 7.73. Moreover, the Activity result in assay [2] is “Antagonist”.

Take `CCN(CC)C(=O)C(=O)c1c[nH]c2ccc(NS(=O)(=O)c3c(Cl)nc4sccn34)cc12`: the Activity entry in assay [2] is “Antagonist”. For the molecule `O=S(=O)(Nc1ccc2c(ccn2CCN2CCCC2)c1)c1c(Cl)nc2sccn12`, the pKi in assay [1] is 8.01. Moreover, in assay [2], the Activity result is “Antagonist”. The like results for `CCN(CC)CCn1ccc2cc(NS(=O)(=O)c3cccc4ccccc34)ccc21` were, in that order, 6.93 and “Antagonist”.

In the case of `O=S(=O)(Nc1ccc2[nH]cc(CCN3CCCC3)c2c1)c1cccc2ccccc12`, the pKi in assay [1] was 8.35. Further, the Activity entry in assay [2] was “Antagonist”. Turning to `Cc1c(S(=O)(=O)Nc2ccc3[nH]cc(C4CCN(C)CC4)c3c2)sc2ccc(Cl)cc12`, the pKi in assay [1] is 9.00. Besides, the Activity result in assay [2] was “Antagonist”. Consider `CN1CCN(C2=Nc3ccccc3Oc3ccc(Cl)cc32)CC1` [LOXAPINE], for which the pKi in assay [3] is over 7.30.

In assay [1], `O=S(=O)(CCc1cccc2ccccc12)Nc1ccc2ccn(CCN3CCCC3)c2c1` had a pKi of 6.71. In addition, in assay [2], the Activity result is “Antagonist”. Taken in the same sequence, the figures for `CCN(CC)CCn1ccc2cc(NS(=O)(=O)c3c(Cl)nc4sccn34)ccc21` were 7.01 and “Antagonist”. `Cc1c(S(=O)(=O)Nc2ccc3ccn(CCN(C)C)c3c2)sc2ccc(Cl)cc12`: in assay [4], the Activity entry was “Partial agonist”. `CCCN(CCC)CCc1c[nH]c2ccc(NS(=O)(=O)c3sc4ccc(Cl)cc4c3C)cc12`: in assay [4], the Activity entry was “Partial agonist”. In assay [1], this molecule gave a pKi of 9.30. On to `Cc1c(S(=O)(=O)Nc2ccc3ccn(CCN4CCCC4)c3c2)sc2ccc(Cl)cc12`, for which the negative logarithm of the Ki (pKi) in assay [1] is 6.96. In assay [2], the Activity result was “Antagonist”. As for `O=S(=O)(Nc1ccc2ccn(CCN3CCCC3)c2c1)c1ccc2ccccc2c1`, the pKi in assay [1] is 7.00. The Activity result in assay [2] is “Antagonist”. In the case of `CCN(CC)CCc1c[nH]c2ccc(NS(=O)(=O)c3ccc(-c4ccccc4)cc3)cc12`, the Activity entry in assay [5] is “Agonist”. In the case of `CN(C)CCc1c[nH]c2ccc(NS(=O)(=O)c3cccc4ccccc34)cc12`, the Activity result in assay [4] was “Partial agonist”. In assay [1], the negative logarithm of the Ki (pKi) was 9.10. In assay [1], `Cc1cccc2c1N(C1CCN(S(=O)(=O)c3csc4ccccc34)CC1)C(=O)OC2` showed a pKi of 6.90. Moreover, the Activity entry in assay [2] is “Antagonist”.

Regarding `O=S(=O)(Nc1ccc2[nH]cc(CCN3CCOCC3)c2c1)c1cccc2ccccc12`, the pKi in assay [1] was 6.79. For the same molecule, the Activity result in assay [2] is “Antagonist”. On to `CCN(CC)CCc1c[nH]c2ccc(NS(=O)(=O)c3ccc4ccccc4c3)cc12`, for which the negative-log Ki (pKi) in assay [1] is 7.39. For the molecule `CCN(CC)CCc1c[nH]c2ccc(NS(=O)(=O)c3cc(Cl)cc(Cl)c3)cc12`, the Activity result in assay [4] is “Partial agonist”.

Take `CCN(CC)C(=O)C(=O)c1c[nH]c2ccc(NS(=O)(=O)c3cccc4ccccc34)cc12`: the pKi in assay [1] is under 6.00. Consider `CCN(CC)CCc1c[nH]c2ccc(NS(=O)(=O)c3cccc4c(Cl)cccc34)cc12`, for which the Activity result in assay [4] is “Partial agonist”. In addition, the pKi in assay [1] was 8.48. Consider `CCCCN(CCCC)CCc1c[nH]c2ccc(NS(=O)(=O)c3cccc4ccccc34)cc12`, for which, in assay [1], the pKi is 8.14. Further, the Activity entry in assay [2] was “Antagonist”. With `CCN(CC)CCn1ccc2cc(NS(=O)(=O)c3ccc4ccccc4c3)ccc21`, the pKi in assay [1] was 6.85. The Activity entry in assay [2] is “Antagonist”. As for `CN(C)CCn1ccc2cc(NS(=O)(=O)c3c(Cl)nc4sccn34)ccc21`, the Activity entry in assay [2] was “Antagonist”. The molecule `CN(C)CCc1c[nH]c2ccc(NS(=O)(=O)c3ccc4c(Cl)cccc4c3)cc12` had a pKi in assay [1] of 9.70. The Activity result in assay [2] was “Antagonist”. `O=S(=O)(Nc1ccc2c(ccn2CCCN2CCCCC2)c1)c1c(Cl)nc2sccn12`: in assay [1], the pKi is under 6.00.

Consider `CCCN(CCC)CCc1c[nH]c2ccc(NS(=O)(=O)c3ccc4ccccc4c3)cc12`, for which, in assay [4], the Activity result was “Partial agonist”. The molecule further gave a pKi in assay [1] of 8.41. As to `CN(C)CCn1ccc2c(NS(=O)(=O)c3ccc4ccccc4c3)cccc21`, the pKi in assay [1] was 7.83. Further, the Activity entry in assay [2] is “Antagonist”. On to `CN1CCC(c2c[nH]c3ccc(NS(=O)(=O)c4cccc5ccccc45)cc23)CC1`, for which the Activity entry in assay [2] was “Antagonist”. For the molecule `Cc1c(S(=O)(=O)Nc2ccc3[nH]cc(CCN4CCOCC4)c3c2)sc2ccc(Cl)cc12`, the pKi in assay [1] is 7.82. The Activity entry in assay [2] was “Antagonist”. Taken in the same sequence, the figures for `Cc1c(S(=O)(=O)Nc2ccc3[nH]cc(CN(C)C)c3c2)sc2ccc(Cl)cc12` were 8.28 and “Antagonist”. On to `OCCN1CCN(CCCN2c3ccccc3Sc3ccc(C(F)(F)F)cc32)CC1` [FLUPHENAZINE], for which the pKi in assay [3] is over 7.30. The molecule `COc1ccc(OC)c(S(=O)(=O)N2CCC(N3C(=O)OCc4cccc(C)c43)CC2)c1` had a negative-log Ki (pKi) in assay [1] of 6.88. Besides, the Activity entry in assay [2] was “Antagonist”. With `CN(C)CCc1c[nH]c2ccc(NS(=O)(=O)c3c(Cl)nc4sccn34)cc12`, in assay [4], the Activity result was “Partial agonist”.

`CN(C)CCn1ccc2c(NS(=O)(=O)c3cccc4ccccc34)cccc21` gave a pKi in assay [1] of 7.19. In addition, in assay [2], the Activity result is “Antagonist”.

Consider `COc1ccc2c(c1)c(CCN(C)C)cn2S(=O)(=O)c1ccccc1`, for which the pKi in assay [3] was over 7.30. In assay [3], `CCc1[nH]c2ccc(OC)cc2c1CCN(C)C` gave a pKi of over 7.30. In turn, `COc1ccc(Br)cc1S(=O)(=O)N1CCC(N2C(=O)OCc3cccc(C)c32)CC1` gave a pKi in assay [1] of under 6.00. On to `Cc1c(S(=O)(=O)Nc2cccc3c2cc(C)n3CCN(C)C)sc2ccc(Cl)cc12`, for which the pKi in assay [1] is 7.24. Moreover, the Activity result in assay [2] was “Antagonist”.

Turning to `CN(C)C(=O)C(=O)c1c[nH]c2ccc(NS(=O)(=O)c3c(Cl)nc4sccn34)cc12`, the Activity entry in assay [2] was “Antagonist”. Consider `O=S(=O)(Nc1ccc2c(ccn2CCN2CCCCC2)c1)c1c(Cl)nc2sccn12`, for which the pKi in assay [1] was 7.50. Also, in assay [2], the Activity result is “Antagonist”. `CCN(CC)CCCc1c[nH]c2ccc(NS(=O)(=O)c3ccc4ccccc4c3)cc12`: the pKi in assay [1] is 6.79. The Activity entry in assay [2] was “Antagonist”. In turn, `Cc1cccc2c1N(C1CCN(S(=O)(=O)c3cccc4c(N(C)C)cccc34)CC1)C(=O)OC2` gave a negative-log Ki (pKi) in assay [1] of 6.47. The Activity entry in assay [2] is “Antagonist”.

Turning to `O=C1OCc2ccccc2N1C1CCN(S(=O)(=O)c2cccc3ccccc23)CC1`, the Activity result in assay [2] was “Antagonist”. Consider `Cc1cccc2c1N(C1CCN(S(=O)(=O)c3cccc4cccnc34)CC1)C(=O)OC2`, for which, in assay [2], the Activity entry was “Antagonist”. On to `CN(C)CCn1ccc2ccc(NS(=O)(=O)c3ccc4ccccc4c3)cc21`, for which the Activity entry in assay [2] was “Antagonist”.

In assay [3], `CC(C)C[C@H]1C(=O)N2CCC[C@H]2[C@]2(O)O[C@](NC(=O)[C@@H]3C=C4c5cccc6[nH]c(Br)c(c56)C[C@H]4N(C)C3)(C(C)C)C(=O)N12` [BROMOCRIPTINE] gave a pKi of over 7.30. As for `CN(C)CCn1ccc2cc(NS(=O)(=O)Cc3ccccc3)ccc21`, the pKi in assay [1] was under 6.00. In assay [1], `CNc1cc(NS(=O)(=O)c2ccc(N)cc2)nc(NC)n1` had a pKi of 7.35. Turning to `CN(C)CCn1ccc2cc(NS(=O)(=O)c3ccc4ccccc4c3)ccc21`, in assay [1], the pKi was 7.24. In addition, the Activity result in assay [2] was “Antagonist”.
